pIC50: −log10 of the molar value. Active and inactive are the calls of the source. No cut-off for these calls is given here.
Columns and labels:
[1] = target: DNA nucleotidylexotransferase (Bos taurus, UniProt P06526); assay: Inhibition of calf TdT assessed as inhibition of incorporation of dTTP into oligo(dT)18(3'OH) after 60 mins
In short: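 Enzyme (0.05 units) was preincubated with compound in DMSO at 0 °C for 10 min in Tris-HCl pH 7.5/DTT/glycerol/EDTA buffer, then reacted at 37 °C for 60 min. Substrates were poly(rA)/oligo(dT)18 (A/T = 2/1) plus dTTP for HIV-1 RT, and oligo(dT)18 (3′-OH) primer plus dTTP for calf thymus TdT. Activity was relative to uninhibited control; mean ± SE of three experiments.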

A549 = assay: Growth inhibition of human A549 cells after 24 hrs by WST-1 assay; type: functional; settings: A549, 24 h
In short: (§1)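 Cancer cells were grown in McCoy's 5A with 10% FBS and penicillin/streptomycin, 37 °C, 5% CO2. Cells were seeded at 1 × 10^4 per well, cultured 12 h, then given compound (10 mM DMSO stock diluted in medium, 0.5% DMSO) for 24 h. WST-1 was added for 4 h and absorbance read at 450/630 nm. GI50 given as mean ± SE, five independent experiments.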

[2] = Inhibition of human DNA polymerase epsilon assessed as inhibition of incorporation of dTTP into poly(dA)/oligo(dT)18 after 60 mins
In short: (§2)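 Compound in DMSO was sonicated for 30 s, then held with enzyme (0.05 units final) at 0 °C for 10 min in 50 mM Tris-HCl pH 7.5, 1 mM DTT, 50% glycerol, 0.1 mM EDTA. The mixture was added to the standard reaction mix with poly(dA)/oligo(dT)18 (A/T = 2/1) and dTTP, 37 °C, 60 min. Activity was relative to no-inhibitor control; mean ± SE, three independent experiments.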

[3] = target: DNA polymerase eta (Homo sapiens) (UniProt Q9Y253); assay: Inhibition of C-terminal-His6-tagged human pol eta expressed in Escherichia coli assessed as inhibition of incorporation of dTTP into poly(dA)/oligo(dT)18 after 60 mins
Chain of DNA polymerase eta (Homo sapiens) (Q9Y253 whole entry, looked up): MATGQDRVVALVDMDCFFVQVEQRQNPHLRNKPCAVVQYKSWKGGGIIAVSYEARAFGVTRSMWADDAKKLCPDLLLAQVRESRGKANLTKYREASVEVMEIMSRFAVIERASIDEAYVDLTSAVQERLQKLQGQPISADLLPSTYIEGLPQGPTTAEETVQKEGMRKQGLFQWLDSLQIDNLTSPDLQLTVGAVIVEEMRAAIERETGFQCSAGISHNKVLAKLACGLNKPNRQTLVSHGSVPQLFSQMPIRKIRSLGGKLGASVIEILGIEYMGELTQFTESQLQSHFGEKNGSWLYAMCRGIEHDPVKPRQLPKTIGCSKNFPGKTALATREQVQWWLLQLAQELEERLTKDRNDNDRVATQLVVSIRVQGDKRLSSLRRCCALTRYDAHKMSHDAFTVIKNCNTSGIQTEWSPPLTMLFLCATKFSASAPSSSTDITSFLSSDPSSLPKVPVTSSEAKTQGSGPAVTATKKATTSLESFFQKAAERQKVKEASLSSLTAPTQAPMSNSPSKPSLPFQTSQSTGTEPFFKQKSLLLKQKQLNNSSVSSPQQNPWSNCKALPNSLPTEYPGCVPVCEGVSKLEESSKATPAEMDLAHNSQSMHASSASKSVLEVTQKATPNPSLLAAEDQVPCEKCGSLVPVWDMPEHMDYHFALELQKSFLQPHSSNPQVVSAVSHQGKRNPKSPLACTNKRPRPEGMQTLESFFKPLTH

BALL-1 = assay: Cell cycle arrest in human BALL-1 cells assessed as accumulation at S-phase at GI50 by tritiated thymidine incorporation assay; type: functional, cell-based
NUGC-3 = assay: Growth inhibition of human NUGC3 cells after 24 hrs by WST-1 assay; type: functional; settings: NUGC-3, 24 h; in short: as §1
[4] = target: T1, DNA polymerase delta catalytic subunit (Homo sapiens, UniProt P28340); assay: Inhibition of human DNA polymerase delta assessed as inhibition of incorporation of dTTP into poly(dA)/oligo(dT)18 after 60 mins; in short: as §2
T1 sequence (P28340 whole entry): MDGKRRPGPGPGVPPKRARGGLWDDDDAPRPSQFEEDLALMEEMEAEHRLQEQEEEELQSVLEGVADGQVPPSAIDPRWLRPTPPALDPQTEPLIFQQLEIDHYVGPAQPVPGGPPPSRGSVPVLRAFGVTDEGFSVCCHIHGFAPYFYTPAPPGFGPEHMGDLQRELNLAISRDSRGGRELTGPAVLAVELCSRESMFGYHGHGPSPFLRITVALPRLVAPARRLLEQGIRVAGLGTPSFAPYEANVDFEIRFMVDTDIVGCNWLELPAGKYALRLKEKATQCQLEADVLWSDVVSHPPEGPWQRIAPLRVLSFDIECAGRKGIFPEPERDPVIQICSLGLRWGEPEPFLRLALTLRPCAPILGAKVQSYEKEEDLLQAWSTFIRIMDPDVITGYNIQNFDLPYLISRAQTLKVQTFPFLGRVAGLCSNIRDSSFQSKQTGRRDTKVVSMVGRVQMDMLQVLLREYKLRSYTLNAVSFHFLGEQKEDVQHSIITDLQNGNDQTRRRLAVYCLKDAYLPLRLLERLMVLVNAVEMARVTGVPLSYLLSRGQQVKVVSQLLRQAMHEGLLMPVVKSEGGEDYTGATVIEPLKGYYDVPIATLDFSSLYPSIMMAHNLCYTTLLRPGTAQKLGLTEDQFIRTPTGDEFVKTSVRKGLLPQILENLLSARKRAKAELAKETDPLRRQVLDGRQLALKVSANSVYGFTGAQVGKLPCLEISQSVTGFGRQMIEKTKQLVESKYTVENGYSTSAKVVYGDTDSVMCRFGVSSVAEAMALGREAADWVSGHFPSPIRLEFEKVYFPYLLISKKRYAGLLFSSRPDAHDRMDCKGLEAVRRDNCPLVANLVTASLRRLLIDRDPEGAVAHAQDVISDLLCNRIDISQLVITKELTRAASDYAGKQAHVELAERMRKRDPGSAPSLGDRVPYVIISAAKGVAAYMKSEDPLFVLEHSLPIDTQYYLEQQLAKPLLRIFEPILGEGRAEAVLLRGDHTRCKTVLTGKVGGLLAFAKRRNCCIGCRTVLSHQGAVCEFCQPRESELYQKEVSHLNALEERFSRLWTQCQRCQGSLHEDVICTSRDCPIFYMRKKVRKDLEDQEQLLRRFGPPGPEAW

Polynucleotide kinase = Polynucleotide kinase (Enterobacteria phage T4, UniProt P06855); assay: Inhibition of T4 arnN8l pseT 1 polynucleotide kinase assessed as inhibition of Salmon sperm DNA phosphorylation using [gamma32P]ATP by liquid scintillation counting; parameters: species or system Tequatrovirus T4
Chain of Polynucleotide kinase (P06855 whole entry, looked up): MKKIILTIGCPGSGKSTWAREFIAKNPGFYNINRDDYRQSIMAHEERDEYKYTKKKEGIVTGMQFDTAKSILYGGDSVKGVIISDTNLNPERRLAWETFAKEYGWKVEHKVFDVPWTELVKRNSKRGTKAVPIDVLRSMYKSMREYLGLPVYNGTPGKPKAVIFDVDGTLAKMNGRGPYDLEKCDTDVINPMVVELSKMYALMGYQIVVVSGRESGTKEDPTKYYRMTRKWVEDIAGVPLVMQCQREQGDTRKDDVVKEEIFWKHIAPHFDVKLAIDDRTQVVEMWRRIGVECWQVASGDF

[5] = Growth inhibition of HDF cells after 72 hrs by WST-1 assay; type: cell-based; settings: human
In short: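 Normal cells (HDF, HUVEC) were grown in Eagle's MEM with 4.5 g/L glucose, 10% FCS, 5 mM L-glutamine and penicillin/streptomycin, 37 °C, 5% CO2. Cells were seeded at 1 × 10^4 per well, cultured 12 h, then exposed to compound (0.5% DMSO final) for 72 h. Viability was read by WST-1 at 450/630 nm. GI50 given as mean ± SE of five experiments.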

Chain of DNA nucleotidylexotransferase (P06526 whole entry): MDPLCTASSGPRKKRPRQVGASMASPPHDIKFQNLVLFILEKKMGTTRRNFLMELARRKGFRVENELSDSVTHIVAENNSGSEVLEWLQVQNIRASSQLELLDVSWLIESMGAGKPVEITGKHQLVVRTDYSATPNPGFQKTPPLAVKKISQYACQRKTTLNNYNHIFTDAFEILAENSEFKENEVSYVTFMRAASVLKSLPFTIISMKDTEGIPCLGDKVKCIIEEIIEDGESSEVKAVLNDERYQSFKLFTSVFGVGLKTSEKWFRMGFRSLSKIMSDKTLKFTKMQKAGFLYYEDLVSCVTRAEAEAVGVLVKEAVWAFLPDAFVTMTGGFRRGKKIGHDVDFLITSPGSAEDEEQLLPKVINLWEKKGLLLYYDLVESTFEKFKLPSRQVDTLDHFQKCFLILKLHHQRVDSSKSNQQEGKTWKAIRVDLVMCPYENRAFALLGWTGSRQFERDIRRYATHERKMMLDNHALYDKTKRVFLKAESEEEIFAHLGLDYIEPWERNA

Cc1cc(O)cc(O)c1C(=O)O[C@H]1[C@@H]2COC(/C=C/CO)=CC2=CC(=O)[C@@]1(C)O [PINOPHILIN B]
pIC50 [1]: < 3.70
GI50 (A549): 93.1 µM
pIC50 [2]: 4.03
pIC50 [3]: 4.04
Activity (BALL-1): Active
GI50 (NUGC-3): 96.8 µM
pIC50 [4]: 4.02
pIC50 (Polynucleotide kinase): < 3.70
GI50 at 72 h [5]: > 200 µM

C/C=C/C1=CC2=CC(=O)[C@@](C)(O)[C@@H](OC(=O)c3c(C)cc(O)cc3O)[C@@H]2CO1
pIC50 [1]: < 3.70
GI50 (A549): 65.7 µM
pIC50 [2]: 4.18
pIC50 [3]: 4.20
Activity (BALL-1): Active
GI50 (NUGC-3): 66.4 µM
pIC50 [4]: 4.17
pIC50 (Polynucleotide kinase): < 3.70
GI50 at 72 h [5]: > 200 µM

C/C=C/C1=CC2=CC(=O)[C@@](C)(OC(=O)c3c(C)cc(O)cc3O)[C@@H](O)[C@@H]2CO1 [PINOPHILIN A]
pIC50 [1]: < 3.70
GI50 (A549): 52.5 µM
pIC50 [2]: 4.28
pIC50 [3]: 4.29
Activity (BALL-1): Active
GI50 (NUGC-3): 54.7 µM
pIC50 [4]: 4.26
pIC50 (Polynucleotide kinase): < 3.70
GI50 at 72 h [5]: > 200 µM

From ChEMBL document CHEMBL2010709, “Pinophilins A and B, inhibitors of mammalian A-, B-, and Y-family DNA polymerases and human cancer cell proliferation” (J Nat Prod, 2012)
